# Source: the array DNA melting data of Ke et al. (doi:10.1101/2024.01.08.574731)
# Assays:
# [1] = folding enthalpy; higher = less favourable; fluorescence melt of hairpins on a sequencing array, two-state fit; conditions: sodium 0.088 M
# In short: (§1)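 With Cy3 and quencher oligos annealed, library hairpins on a sequenced MiSeq flow cell were imaged for Cy3 fluorescence in 50 mM Na-HEPES pH 8.0, 25 mM NaCl, in 2.5 °C steps up to 60 °C. Melting temperature and folding enthalpy were derived from bootstrapped two-state fits of signals normalised to pre-quench Cy3 and to control constructs. Four replicates were combined by inverse variance, with fitted temperatures raised by 9.35 °C to match UV melts.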
# [2] = melting temperature; fluorescence melt of hairpins on a sequencing array, two-state fit, raised by 9.35 °C to match UV melts; conditions: sodium 0.088 M
# In short: as §1
Sequence,folding enthalpy [1] [kcal/mol],Tm [2] [°C]
GCGAAGCGAAAGCAACGC (((..((....))..))),-11,48.4
GGATTTGGAAACAAATCC (((((((....))))))),-44.3,58.2
GATCATTCTTATGATC ((((((....)))))),-40.9,48.6
GATCCATTGTTGGATC ((((((....)))))),-44.2,52.2
GACCGGCGAAAGCCAGTC (((.(((....))).))),-20.2,50.7
GCTGGGCGAAAGCACTGC ((.(.((....)).).)),-29.4,61.3
GCCCGTGGAAACGTGGGC ((((..(....)..)))),-31.2,54.9
GATCAGTGTACTGATC ((((((....)))))),-33.1,59.1
GGATGGCCGAAAGGCTCC (((..(((....)))))),-11.6,37.3
GAATAGCGAAAGCTTTC (((.(((....)))))),-11.6,33.7
GGGCACGGAAACGCACCC (((..((....))..))),-20.2,35.6
GTCAGTCGAAAGACGAC (((.(((....)))))),-32,53.1
GATCCGATCGCGGATC ((((((....)))))),-37.9,56
GGACGCCGAAAGGCTCC (((.(((....)))))),-19.7,54.3
GTGCGTGGAAACGCGCAC (((((.(....).))))),-23.7,65.6
GACCACGAAAGTGACGTC ((((((....)))..))),-16.5,37.5
GTTGTTCGAAAGAAAAAC (((.(((....))).))),-29.1,34.9
GTTAATCGAAAGATAAC (((.(((....)))))),-16.8,30.1
GACAGCCGAAAGGCCGTC (((.(((....))).))),-18.7,55
GTGGACGAAAGTCGACAC ((((((....)))..))),-21.8,47.5
GACAGAGGAAACTCTGTC (((((((....))))))),-41.3,60.6
GTACACGAAAGTGTGTAC ((((((....)))..))),-13.8,46
GGAGAAGGAAACTTCTCC (((((((....))))))),-43.1,57.7

Sequence,folding enthalpy [1] [kcal/mol],Tm [2] [°C]
GGGAATGGAAACGTTCCC (((((.(....).))))),-38,50.6
GGGGTGGGAAACCGCCCC ((((.((....)).)))),-38.1,65.9
GGCAAACGAAAGTTAGCC (((.(((....))).))),-25.1,54.9
CGATACGGAAACGTTTCG (((.(((....))).))),-34.6,45.9
GGTATAGAAATATACC ((((((....)))))),-26.4,41.9
GATAAACGAAAGTTAATC (((.(((....))).))),-16,34.4
GACAAGGGAAACTTTGTC (((((.(....).))))),-27.1,36.9
GCGCTGCGAAAGCCACGC (((..((....))..))),-19.7,52.7
GTAACACCGAAAGGTTAC (((..(((....)))))),-14.8,35.6
GTTCTAGCGAAAGCTAAC (((..(((....)))))),-9.98,28.9
GCGGATGGAAACGTCTGC ((.((.(....).)).)),-28.1,44.3
GAGCTAGGAAACTAGTTC ((.((((....)))).)),-26.8,37.2
GATCTTATTCAAGATC ((((((....)))))),-31.7,43.5
GTCGACCGAAAGGTTGAC (((.(((....))).))),-34.8,62.2
GATCGTTAGACGATC ((((((...)))))),-34.8,52.9
GCCACGCGAAAGCGTCGC ((.((((....)))).)),-16.1,60.2
GGAGCCGAAAGGCACTCC ((((((....)))..))),-11.1,39.9
GGAGAAGGAAACTTCTTC (.(((((....))))).),-23.1,36.7
GTATCCGAAAGGAATAC ((((((....))).))),-23.2,40.4
GAGGTAGCGAAAGCTCTC (((..(((....)))))),-13.6,38
GTAGTTGGAAACAACTAC (((((((....))))))),-43.5,56.1
GGTTCGGGAAACTGGACC (((.(.(....).).))),-29.2,41.2
GGCCAGCGAAAGCTGCC (((.(((....)))))),-16,60

Sequence,folding enthalpy [1] [kcal/mol],Tm [2] [°C]
GCAACCGCGAAAGCGTGC (((..(((....)))))),-14.3,44.7
GCCTAATCGAAAGATGGC (((..(((....)))))),-27.4,44.1
GGCAGTCCGAAAGGAGCC (((..(((....)))))),-22.1,47.4
GTTGCCGAAAGGCAGAAC ((((((....)))..))),-8.61,37.3
GTTTGAGCGAAAGCTAAC (((..(((....)))))),-10.5,31.1
GATCCTGAGTAGGATC ((((((....)))))),-37.9,50.9
GCCGCCCGAAAGGGGGC (((.(((....)))))),-18,68.7
GCTACCGGAAACGGCAAC (.(.(((....))).).),-8.04,18.5
GTTTCCGGAAACGGGAAC (((.(((....))).))),-28.2,54
GCATCCGAAAGGAACTGC ((((((....)))..))),-17.1,33.5
GGTTGAGGAAACTCAGTC (..((((....))))..),-14.5,30.9
GGCTGCGAAAGCAGCGCC ((((((....)))..))),-5.65,68.8
GTGTCCGCGAAAGCGCAC (((..(((....)))))),-14.1,40.5
GCAGTTGGAAACGACTGC (((((.(....).))))),-39.5,55.3
GATCAATCCGTTGATC ((((((....)))))),-32.5,47
GATGATGGAAACACCATC ((((.((....)).)))),-20.8,38.6
GATCACGCTTGTGATC ((((((....)))))),-38,57.7
GATCAGTAGCTGATC ((((((...)))))),-35.8,48.3
GCGAACGAAAGTTTACGC ((((((....)))..))),-21.2,43
GTGTACGAAAGTATACAC ((((((....)))..))),-22,44.9
GACTCCACGAAAGTGGTC (((..(((....)))))),-8.79,29.5
GTCATGGAAACATGAC ((((((....)))))),-34.5,56.1
GCGGATCCGAAAGGACGC (((..(((....)))))),-25.6,53.3

Sequence,folding enthalpy [1] [kcal/mol],Tm [2] [°C]
GGATGCGAAAGCATATCC ((((((....)))..))),-14.9,43.8
GCAGGAGGAAACTCCCGC ((.((((....)))).)),-24.1,45.8
GCGTAGGGACGC ((((....)))),-13,52
GAGACCGAAAGGTGTCTC ((((((....)))..))),-24,51.9
GATCTTCAGAAGATC ((((((...)))))),-35.9,40.3
GATCAATGATTTGATC ((((((....)))))),-32.7,44.8
GGGAGCGAAAGCTATCCC ((((((....)))..))),-16.6,48
GTTACGGGAAACCGTGAC ((.((((....)))).)),-29.8,49.8
GCTGTCGGAAACGGCAGC ((((.((....)).)))),-47.7,63
GGTTTTGGAAACAAAACC (((((((....))))))),-50.2,58.6
GCAATTGGAAACAATTAC (.(((((....))))).),-15.1,30.6
GATCCCTTAGGGGATC ((((((....)))))),-43.7,61.3
GGCTACGGAAACACAGCC ((((..(....)..)))),-23.6,35.5
GATCAGTAACTGATC ((((((...)))))),-37.8,47.9
GGATCTGGAAACAGACCC ((.((((....)))).)),-32.2,42
GTCAGCCCGAAAGGGGAC (((..(((....)))))),-13.7,42.4
GTCGACCGAAAGGTGGAC (((.(((....))).))),-42.1,56.1
GACTCCGGAAACGGAATC ((.((((....)))).)),-19.1,36.4
GTTCTCACGAAAGTGAAC (((..(((....)))))),-10.9,31.6
GGACGGGGAAACCCATCC (((.(((....))).))),-27.6,41.7
GATCGTGCTCACGATC ((((((....)))))),-48.2,58.9
GATCCATCTATGGATC ((((((....)))))),-39.3,55.8
GGATTCGAAAGAACCTCC ((((((....)))..))),-16.7,37.8
